In ChEMBL document CHEMBL1800018, “Discovery of a series of imidazo[4,5-b]pyridines with dual activity at angiotensin II type 1 receptor and peroxisome proliferator-activated receptor-γ” (J Med Chem, 2011):
Activity calls are given as the source filed them. The rule behind the calls is not given here.

Tests used:
Rattus norvegicus [1] = assay: Antidiabetic activity in ZDF rat assessed as blood glucose level at 10 mg/kg, po QD for 40 days (reference value: 771+/-60 mg/dL); format: functional
Rattus norvegicus [2] = assay: Antidiabetic activity in ZDF rat assessed as blood glucose level at 30 mg/kg, po QD for 40 days (reference value: 771+/-60 mg/dL); format: functional
Rattus norvegicus [3] = assay: Antidiabetic activity in ZDF rat assessed as blood glucose level at 100 mg/kg, po QD for 40 days (reference value: 771+/-60 mg/dL); format: functional
Rattus norvegicus [4] = assay: Antidiabetic activity in ZDF rat assessed as triglyceride level at 0.1 mg/kg, po QD for 40 days (reference value: 618+/-52 mg/dL); format: functional
Rattus norvegicus [5] = assay: Antidiabetic activity in ZDF rat assessed as triglyceride level at 100 mg/kg, po QD for 40 days (reference value: 618+/-52 mg/dL); format: functional
Rattus norvegicus [6] = assay: Antidiabetic activity in ZDF rat assessed as body weight gain at 3 mg/kg, po QD for 40 days (reference value: 133+/-9 g); format: functional
How it was run: (§1)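 Male ZDF rats, starting at about 6 weeks old, were dosed orally once daily for 40 days in 1.5% CMC/0.2% Tween 20 suspension, n = 8/group. Body weight was followed over the study. Gain was calculated per animal from day 0 to day 40 and compared with vehicle and pioglitazone (3 mg/kg) groups. Data are mean ± SEM.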

Rattus norvegicus [7] = assay: Antidiabetic activity in ZDF rat assessed as body weight gain at 1 mg/kg, po QD for 40 days (reference value: 133+/-9 g); format: functional; how it was run: as §1
Rattus norvegicus [8] = assay: Antidiabetic activity in ZDF rat assessed as body weight gain at 10 mg/kg, po QD for 40 days (reference value: 133+/-9 g); format: functional; how it was run: as §1
Rattus norvegicus [9] = assay: Antidiabetic activity in ZDF rat assessed as adiponectin level at 100 mg/kg, po QD for 40 days (reference value: 11.9+/-1.5 ug/ml); format: functional
Rattus norvegicus [10] = assay: Antidiabetic activity in ZDF rat assessed as body weight gain at 100 mg/kg, po QD for 40 days relative to pioglitazone; format: functional; how it was run: as §1
Rattus norvegicus [11] = species: Rattus norvegicus; assay: Steady state free plasma concentration in SHR rat; format: ADME, organism-based; conditions: in vivo, in the assay text read “ZDF rat” for “SHR rat”
[12] = target: T1, Peroxisome proliferator-activated receptor gamma (Homo sapiens, UniProt P37231); assay: Partial agonist activity at human PPARgamma-LBD/Gal4 DNA binding domain by transactivation assay
T1 sequence (P37231 whole entry): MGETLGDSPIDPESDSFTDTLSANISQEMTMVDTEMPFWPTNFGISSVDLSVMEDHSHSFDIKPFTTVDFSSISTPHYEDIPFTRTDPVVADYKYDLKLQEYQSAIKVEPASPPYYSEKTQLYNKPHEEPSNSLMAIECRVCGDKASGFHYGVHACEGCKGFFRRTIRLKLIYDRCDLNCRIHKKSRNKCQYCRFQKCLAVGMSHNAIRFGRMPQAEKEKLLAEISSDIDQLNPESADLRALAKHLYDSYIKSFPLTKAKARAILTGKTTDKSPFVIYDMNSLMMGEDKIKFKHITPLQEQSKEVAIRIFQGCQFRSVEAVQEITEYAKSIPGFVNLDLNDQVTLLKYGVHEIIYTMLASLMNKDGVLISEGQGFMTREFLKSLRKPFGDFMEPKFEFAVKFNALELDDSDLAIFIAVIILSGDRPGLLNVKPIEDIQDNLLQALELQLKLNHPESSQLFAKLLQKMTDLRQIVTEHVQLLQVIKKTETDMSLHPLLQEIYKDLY

[13] = target: T2, Type-1 angiotensin II receptor (Homo sapiens, UniProt P30556); assay: Binding affinity to human Angiotensin receptor 1
T2 sequence (P30556 whole entry): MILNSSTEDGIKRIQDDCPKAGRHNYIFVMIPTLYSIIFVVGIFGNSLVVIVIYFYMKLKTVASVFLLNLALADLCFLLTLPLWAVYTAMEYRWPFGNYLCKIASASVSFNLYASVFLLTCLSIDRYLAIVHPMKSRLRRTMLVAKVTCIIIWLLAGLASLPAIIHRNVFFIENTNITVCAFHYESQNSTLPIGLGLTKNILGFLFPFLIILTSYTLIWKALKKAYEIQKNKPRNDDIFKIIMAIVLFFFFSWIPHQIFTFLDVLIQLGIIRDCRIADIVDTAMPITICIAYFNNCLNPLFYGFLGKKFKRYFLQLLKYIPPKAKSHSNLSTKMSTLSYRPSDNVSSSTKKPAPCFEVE
How it was run: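 Competition radioligand binding on human recombinant AT1 receptors, displacing [¹²⁵I]Tyr⁴-Sar¹,Ile⁸-angiotensin II.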

[14] = target: T3, Peroxisome proliferator-activated receptor delta (Homo sapiens) (UniProt Q03181); assay: Transactivation of human PPARbeta
T3 sequence (whole entry): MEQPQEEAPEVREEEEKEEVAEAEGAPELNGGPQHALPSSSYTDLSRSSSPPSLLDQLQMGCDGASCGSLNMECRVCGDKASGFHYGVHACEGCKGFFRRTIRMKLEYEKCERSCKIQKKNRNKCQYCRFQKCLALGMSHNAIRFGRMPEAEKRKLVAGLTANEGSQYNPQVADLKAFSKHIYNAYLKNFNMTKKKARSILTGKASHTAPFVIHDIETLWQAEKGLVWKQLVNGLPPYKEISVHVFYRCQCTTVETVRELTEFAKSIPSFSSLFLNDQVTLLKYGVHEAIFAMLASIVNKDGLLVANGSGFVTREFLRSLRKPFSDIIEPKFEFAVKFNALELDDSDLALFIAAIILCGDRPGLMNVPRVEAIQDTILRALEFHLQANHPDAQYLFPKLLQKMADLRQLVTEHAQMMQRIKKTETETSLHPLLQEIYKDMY

[15] = Clearance in rat at 1 mg/kg, iv; format: ADME, organism-based; design: dose 1 mg/kg, route intravenous; conditions: in vivo
[16] = Volume of distribution at steady state in rat at 1 mg/kg, iv; format: ADME, organism-based; design: dose 1 mg/kg, route intravenous; conditions: in vivo, read-out: Vdss
[17] = AUC in rat at 5 mg/kg, po; format: ADME, organism-based; design: dose 5 mg/kg, route oral; conditions: plasma
[18] = Oral bioavailability in rat at 5 mg/kg; format: ADME, organism-based; conditions: in vivo
[19] = Cmax in SHR rat at 1 mg/kg, po; format: ADME, organism-based; design: dose 1 mg/kg, route oral; conditions: in vivo
How it was run: (§2)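 SHR received a single oral dose of 1, 3 or 10 mg/kg. Systemic exposure was determined as plasma Cmax and AUC.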

[20] = Cmax in SHR rat at 3 mg/kg, po; format: ADME, organism-based; design: dose 3 mg/kg, route oral; conditions: in vivo; how it was run: as §2
[21] = Cmax in SHR rat at 10 mg/kg, po; format: ADME, organism-based; design: dose 10 mg/kg, route oral; conditions: in vivo; how it was run: as §2
[22] = AUC in SHR rat at 10 mg/kg, po; format: ADME, organism-based; design: dose 10 mg/kg, route oral; conditions: plasma; how it was run: as §2
[23] = Cmax in ZDF rat at 3 mg/kg, po; format: ADME, organism-based; design: dose 3 mg/kg, route oral; conditions: in vivo
How it was run: (§3)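 Male ZDF rats; satellite animals outside the efficacy groups were given oral doses of 3, 10 or 100 mg/kg. Plasma Cmax and AUC were calculated from these animals.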

[24] = Cmax in ZDF rat at 10 mg/kg, po; format: ADME, organism-based; design: dose 10 mg/kg, route oral; conditions: in vivo; how it was run: as §3
[25] = Cmax in ZDF rat at 100 mg/kg, po; format: ADME, organism-based; design: dose 100 mg/kg, route oral; conditions: in vivo; how it was run: as §3
[26] = AUC in ZDF rat at 3 mg/kg, po; format: ADME, organism-based; design: dose 3 mg/kg, route oral; conditions: plasma; how it was run: as §3
Rattus norvegicus [27] = assay: Antihypertensive activity in SHR rat assessed as induction of reflex tachycardia at 10 mg/kg, po single dose measured 4 to 8 hrs post dosing

Cp(f)ss (Rattus norvegicus [11]): 2.6 nM
EC50 [12]: 212 nM
Ki [13]: 0.69 nM
Activity [14]: inactive
clearance [15]: 14 mL/min/kg
Vd [16]: 2.9 L/kg
AUC [17]: 4950 ng·h/mL
bioavailability [18]: 80%
Cmax [19]: 74 ng/mL
Cmax [20]: 283 ng/mL
Cmax [21]: 3070 ng/mL
AUC [22]: 6830 ng·h/mL
Cmax [23]: 267 ng/mL
Cmax [24]: 2730 ng/mL
Cmax [25]: 177000 ng/mL
AUC [26]: 4400 ng·h/mL
Compound: CCc1nc2c(C)cc(CC(C)C)nc2n1[C@H]1CCc2cc(-c3ccccc3-c3nnn[nH]3)ccc21
Activity (Rattus norvegicus [1]): 159 mg/dL
Activity (Rattus norvegicus [2]): 140 mg/dL
Activity (Rattus norvegicus [3]): 116 mg/dL
Activity (Rattus norvegicus [4]): 559 mg/dL
Activity (Rattus norvegicus [5]): 151 mg/dL
Activity (Rattus norvegicus [6]): 159 g
Activity (Rattus norvegicus [7]): 150 g
Activity (Rattus norvegicus [8]): 200 g
Activity (Rattus norvegicus [9]): 27.5 µg/mL
Activity (Rattus norvegicus [10]): 51%
Activity (Rattus norvegicus [27]): Active
